Screens (PubChem BioAssay)
Lmaj promast = reduces viability of Leishmania major promastigotes | resazurin fluorescence viability | AID 1063 | actives 9% (n = 200,000) | inhibition, % at 10 µM; in the data active = inhibition above about 50%;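 also: promastigotes grown with compound for 44 hours at 28 °C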
WT yeast gro inh = growth inhibition of WT yeast, mitochondrial fusion screen | actives 2.1% (n = 190,000) | inhibition, % at 10 µM | mitochondrial fusion phenotypic screen, WT strain; in the data active = inhibition above about 58%; tested in S. cerevisiae
Calpain2 inh = blocks pig calpain II enzyme activity; actives 0.37% (n = 220,000); inhibition, % at 16 µM; purified calpain II, fluorogenic peptide substrate, 30 min; AID 1236;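 active = inhibition above about 50%, limit read from the data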
Rad51 HR inh = Rad51 (human) homologous recombination inhibition. hRad51 DNA strand exchange, fluorescence dequenching. actives 0.085% (n = 200,000). Q06609. inhibition, % at 10 µM;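 active = inhibition above 40% at the single screening dose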
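material = hRad51 filaments on single-stranded DNA | reagent = Donor/quencher-labelled 47-bp dsDNA substrate | compound = 10 µM final, single point | schedule = strand-exchange reaction 15 min at room temperature | measured by = fluorescein emission 520 nm, excitation 485 nm | read-out basis = % inhibition versus plate control and blank means | benchmarks = plate controls and plate blanks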
PMI act satM6P = activators of human phosphomannose isomerase at near-saturating mannose 6-phosphate. P34949. coupled PMI enzyme assay, resazurin fluorescence, 20 min; stronger effect = higher value; 1 = untreated enzyme, 0 = substrate-free blank. activation factor at 20 µM. actives 0.34% (n = 190,000). AID 1216;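 active = activation factor of 2 or more at 20 µM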
Target sequence (P34949 whole entry, looked up): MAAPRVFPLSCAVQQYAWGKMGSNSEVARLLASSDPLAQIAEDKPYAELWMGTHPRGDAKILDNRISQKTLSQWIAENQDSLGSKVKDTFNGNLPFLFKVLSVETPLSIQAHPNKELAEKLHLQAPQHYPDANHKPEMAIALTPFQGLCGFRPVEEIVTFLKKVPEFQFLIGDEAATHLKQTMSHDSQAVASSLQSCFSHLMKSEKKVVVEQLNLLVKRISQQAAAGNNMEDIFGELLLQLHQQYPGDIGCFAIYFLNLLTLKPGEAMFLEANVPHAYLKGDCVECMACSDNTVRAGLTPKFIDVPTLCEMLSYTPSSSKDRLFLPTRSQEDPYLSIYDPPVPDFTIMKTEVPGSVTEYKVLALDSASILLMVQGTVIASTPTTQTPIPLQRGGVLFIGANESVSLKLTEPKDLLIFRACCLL
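Test system: human PMI in coupled enzyme assay; Input: PMI at 15 ng/mL final; Medium: HEPES buffer, pH 7.4; Schedule: 20 min incubation at room temperature; Technique: resorufin fluorescence at Ex 544/Em 590 nm; Compound: 20 µM single dose; Probe or stimulus: Near-saturating mannose-6-phosphate, 1.0 mM.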
PMI act = phosphomannose isomerase (human) activation; P34949; actives 0.005% (n = 190,000); purified human PMI, coupled resazurin fluorescence, 20 min; stronger effect = higher value; 1 = vehicle control, 0 substrate-free wells; activation factor at 20 µM;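 active = activation factor of 2 or more at 20 µM, relative to plate controls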
A number is an active result. Shown are actives, neighbours in structure and some others; about 9.8% of the full set was active somewhere.

Screening O=C(O)c1cc(-c2ccc3c(c2)OCCO3)n[nH]1 returned Lmaj promast inactive, WT yeast gro inh inactive, Calpain2 inh inactive, Rad51 HR inh inactive, PMI act satM6P inactive and PMI act inactive.
For Cc1ccc(C23CC4CC(CC(NC(=O)N5CCN(C)CC5)(C4)C2)C3)cc1 the results were Lmaj promast 84.5, WT yeast gro inh inactive, Calpain2 inh inactive, Rad51 HR inh inactive, PMI act satM6P inactive and PMI act inactive.
Screening Cc1nn(-c2ccccc2)c(Cl)c1/C=N/NS(=O)(=O)c1ccc(Br)cc1 returned Lmaj promast inactive, WT yeast gro inh 58.2, Calpain2 inh inactive, PMI act satM6P inactive and PMI act inactive.
Screening O=C1NC(Cc2ccccc2)C(=O)N1Cc1cc([N+](=O)[O-])cc2c1OCOC2 (centres undefined) returned Lmaj promast inactive, WT yeast gro inh inactive, Calpain2 inh inactive, Rad51 HR inh inactive, PMI act satM6P inactive and PMI act inactive.
`Fc1ccc(NC(=S)NC2CCN(Cc3ccccc3)CC2)cc1` gave Lmaj promast 89, WT yeast gro inh inactive, Calpain2 inh inactive, Rad51 HR inh inactive, PMI act satM6P inactive and PMI act inactive.
For CCN(CC)CC(=O)N1c2ccccc2CCc2ccc(NC(=O)c3cc(OC)c(OC)c(OC)c3)cc21 the results were Calpain2 inh inactive and Rad51 HR inh inactive.
For CSCCC(N=C(NS(=O)(=O)c1ccccc1)c1ccccc1)C(=O)O (centres undefined) the results were Calpain2 inh inactive.
Screening O=C1CC(c2ccccc2F)C2=C(COC2=O)N1 (centres undefined) returned Lmaj promast inactive, WT yeast gro inh inactive, Calpain2 inh inactive, Rad51 HR inh inactive, PMI act satM6P inactive and PMI act inactive.
`c1ccc2c(-c3nc(-c4ccncc4)no3)cccc2c1` gave Lmaj promast inactive, WT yeast gro inh inactive, Calpain2 inh inactive, Rad51 HR inh inactive, PMI act satM6P inactive and PMI act inactive.
Screening CCCCN(C(=O)CSc1nnc(-c2ccccc2OC)n1C)c1c(N)n(Cc2ccccc2)c(=O)[nH]c1=O returned Lmaj promast 60.9, WT yeast gro inh inactive, Calpain2 inh inactive, Rad51 HR inh inactive, PMI act satM6P inactive and PMI act inactive.
Screening Cc1cc(C)cc(N(CC(=O)N/N=C/c2ccncc2)S(=O)(=O)c2ccccc2)c1 returned Lmaj promast 75, WT yeast gro inh inactive, Calpain2 inh inactive, Rad51 HR inh inactive, PMI act satM6P inactive and PMI act inactive.
For CCc1ccccc1Nc1nc(N)nc(CSCC(=O)Nc2ccc(C)c(C)c2)n1 the results were Lmaj promast 85, WT yeast gro inh inactive, Calpain2 inh inactive, Rad51 HR inh inactive, PMI act satM6P inactive and PMI act inactive.
For Cc1ccc(NCc2nnc(SCC(=O)N(Cc3ccccc3)C(C)(C)C)o2)c(C)c1 the results were Lmaj promast inactive, WT yeast gro inh inactive, Calpain2 inh 60, Rad51 HR inh inactive, PMI act satM6P inactive and PMI act inactive.
CCOC(=O)C1(CCCc2ccccc2)CCN(CCCn2cccn2)CC1 was read as Lmaj promast 76, WT yeast gro inh inactive, Calpain2 inh inactive, PMI act satM6P inactive and PMI act inactive.
CSc1ccc(Cl)c(C(=O)NCCOc2ccccc2)c1 was read as Lmaj promast inactive, WT yeast gro inh inactive, Calpain2 inh inactive, Rad51 HR inh inactive, PMI act satM6P inactive and PMI act inactive.
`CCc1ccc(C(=O)COC(=O)C(Cc2ccccc2)NC(=O)c2ccc(Cl)cc2)cc1` (centres undefined) gave Lmaj promast 75.2, WT yeast gro inh inactive, Calpain2 inh inactive, Rad51 HR inh inactive, PMI act satM6P inactive and PMI act inactive.
c1ccc(-c2c(-c3ccccc3)n(Cc3ccco3)c3ncnc(NCCCn4ccnc4)c23)cc1 was read as Lmaj promast 100.2, WT yeast gro inh 73.0, Calpain2 inh inactive, Rad51 HR inh inactive, PMI act satM6P inactive and PMI act inactive.
CCOc1cc(Cl)c(S(=O)(=O)NCc2ccccn2)cc1Cl was read as Lmaj promast 99, WT yeast gro inh inactive, Calpain2 inh inactive, Rad51 HR inh inactive, PMI act satM6P inactive and PMI act inactive.
CCc1ccc(NC(=O)Cc2ccc(-n3cccc3)cc2)cc1 was read as Lmaj promast 86, WT yeast gro inh inactive, Calpain2 inh inactive, Rad51 HR inh inactive, PMI act satM6P inactive and PMI act inactive.
For Cn1c(N=Nc2ccc(N3CCOCC3)cc2)[n+](C)c2ccccc21 the results were Lmaj promast 100.4, WT yeast gro inh inactive, Calpain2 inh inactive, Rad51 HR inh inactive, PMI act satM6P inactive and PMI act inactive.
CCC(NC(=O)c1ccccc1NC(=O)c1ccccc1)C(=O)OC (centres undefined) was read as Lmaj promast inactive, WT yeast gro inh 77, Calpain2 inh inactive, Rad51 HR inh inactive, PMI act satM6P inactive and PMI act inactive.
For CC(Sc1nc2c(cc1C#N)CCCCC2)C(=O)O (centres undefined) the results were Lmaj promast inactive, WT yeast gro inh inactive, Calpain2 inh inactive, PMI act satM6P inactive and PMI act inactive.
`Cc1cc(Nc2ccccc2)n(-c2cccc(Cl)c2)n1` gave Lmaj promast inactive, WT yeast gro inh inactive, Calpain2 inh inactive, Rad51 HR inh inactive, PMI act satM6P inactive and PMI act inactive.
Screening COc1ccc(N(C(=O)c2ccc(Cl)cc2)C2=CC3CCC(C2)N3C)cc1 (centres undefined) returned Lmaj promast 78.5, WT yeast gro inh inactive, Calpain2 inh inactive, Rad51 HR inh inactive, PMI act satM6P inactive and PMI act inactive.
For Cn1c(=O)[nH]c(=O)c2c1nc(N/N=C/c1ccncc1)n2Cc1ccc(Cl)cc1 the results were Calpain2 inh inactive and Rad51 HR inh inactive.
For COc1cccc(CNCCO)c1OCc1ccc(Cl)cc1 the results were Lmaj promast inactive, WT yeast gro inh inactive, Calpain2 inh inactive, Rad51 HR inh inactive, PMI act satM6P inactive and PMI act inactive.
`CCOc1cccc(/C=N/NC(=O)c2cc(-c3cccn3C)n[nH]2)c1O` gave Lmaj promast 98, WT yeast gro inh inactive, Calpain2 inh inactive, Rad51 HR inh inactive, PMI act satM6P inactive and PMI act inactive.
COc1cnc(SC)nc1Nc1ccc(C#N)cc1 was read as Calpain2 inh inactive and Rad51 HR inh inactive.
`Fc1ccc(-n2cc(-c3ccccc3)c3c(NN4CCOCC4)ncnc32)cc1` gave Lmaj promast 97, WT yeast gro inh inactive, Calpain2 inh inactive, Rad51 HR inh inactive, PMI act satM6P inactive and PMI act inactive.
`Cc1cc(-c2nnc(SCC(=O)Nc3ccccc3Cl)n2C)no1` gave Calpain2 inh inactive and Rad51 HR inh inactive.
